This passage reports inhibition, Activity and inhibition in vivo results from ChEMBL document CHEMBL1221219, “Selective blockade of 2-arachidonoylglycerol hydrolysis produces cannabinoid behavioral effects” (Nat Chem Biol, 2009).

Each structure is given as a SMILES string. Activity calls are given as the source filed them. The calls are words filed in the database; no cut-off is given here.

A word on the inhibition in vivo: it is the change of the read-out against control, counted positive when it falls.

Experiment [1] relates to Mus musculus. Put plainly: Inhibition of MAGL in C57B1/6J mouse brain membrane at 16 mg/kg, ip after 0.5 hrs by competitive activity-based protein profiling method. The experiment is classed as functional, organism-based. Details: dose 16 mg/kg. The procedure, abridged: (§1)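 Male C57Bl/6J mice (6-8 weeks, 20-26 g) given inhibitor i.p. in 4:1 v/v PEG300:Tween80 at 4 ul g^-1 (4-40 mg kg^-1); vehicle controls. Brain membrane proteomes (1 mg ml^-1 in PBS) labelled with FP-rhodamine (2 μM) for 30 min at room temperature. Readout by SDS-PAGE and in-gel fluorescence scanning, compared with vehicle.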

Experiment [2] has as its system Mus musculus. Put plainly: Induction of hypothermia in C57B1/6J mouse at 16 mg/kg, ip pretreated with rimonabant. In kind it is functional, organism-based. Set-up: dose 16 mg/kg. In a few lines: (§2)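 Male C57Bl/6J mice, 6-8 weeks, 20-26 g, given 16 mg kg^-1 i.p. in 4:1 v/v PEG300:Tween80 at 4 μl g^-1; vehicle controls received PEG300:Tween80 alone. Cannabinoid effects were scored in the tetrad test.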

The test system of experiment [3] is Mus musculus. Put plainly: Inhibition of FAAH in C57B1/6J mouse brain membrane at 16 mg/kg, ip after 4 hrs by competitive activity-based protein profiling-MudPIT method. Details: dose 16 mg/kg. In kind it is functional, organism-based. The procedure, abridged: (§3)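 After i.p. dosing in 4:1 PEG300:Tween80, male C57Bl/6J mice were killed at 4 h. Brain membrane proteomes from treated and vehicle mice were labelled with FP-biotin. Labelled proteins were enriched on avidin, digested on-bead with trypsin and analysed by multidimensional LC-MS. Proteins were identified by SEQUEST, and dosed samples were compared with vehicle.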

In experiment [4] the test system is Mus musculus. The experiment in a line: Inhibition of MAGL in orally dosed C57B1/6J mouse brain membrane after 4 hrs. In kind it is functional, organism-based. In a few lines: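 Oral dosing used male C57Bl/6J mice (6-8 weeks) given inhibitor in PEG300 vehicle at 4 ul g^-1, handled as for i.p. dosing. Brains were taken 4 h later for analysis of brain membrane hydrolase activity.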

Experiment [5] deals with Mus musculus. The experiment in a line: Analgesic activity against CB1 receptor deficient C57B1/6J mouse at 16 mg/kg, ip. In kind it is functional, organism-based. Details: dose 16 mg/kg. The procedure, abridged:
as §2

Experiment [6] relates to Mus musculus. Put plainly: Inhibition of ABHD10 in C57B1/6J mouse brain membrane at 16 mg/kg, ip after 4 hrs by competitive activity-based protein profiling-MudPIT method. Set-up: dose 16 mg/kg. In kind it is functional, organism-based. In a few lines:
(§4)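 Mice were dosed 16 mg kg^-1 i.p. or vehicle and killed at 4 h. Brain membrane proteomes were labelled with FP-biotin, avidin-enriched, trypsin-digested on bead, analysed by multidimensional LC-MS and identified by SEQUEST.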

The test system of experiment [7] is Mus musculus. Put plainly: Decrease in arachidonic acid levels in C57B1/6J mouse brain at 16 mg/kg, ip by LC-MS. The experiment is classed as functional, organism-based. Details: dose 16 mg/kg. The procedure, abridged:
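Mice received 16 mg kg^-1 i.p. in 4:1 PEG300:Tween80 and were killed at 0.5, 1, 2, 4, 8 and 24 h. Brain lipids, including N-acylethanolamines, MAGs, free fatty acids and arachidonic acid, were measured by LC-MS.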

Experiment [8] concerns Mus musculus. The experiment in a line: Inhibition of PREPL in C57B1/6J mouse brain membrane at 16 mg/kg, ip after 4 hrs by competitive activity-based protein profiling-MudPIT method. Details: dose 16 mg/kg. The experiment is classed as functional, organism-based. In a few lines: as §3
Experiment [9] deals with Cannabinoid receptor 2 (Homo sapiens) (UniProt P34972). The experiment in a line: Displacement of [3H]CP-55940 from CB2 expressed in CHO cells after 90 mins by liquid scintillation. The experiment is classed as cell-based. (In general: Loss of bound radioactivity is the signal in a displacement assay; it reports binding, not function.)
Cannabinoid receptor 2 (Homo sapiens), sequence (P34972 whole entry): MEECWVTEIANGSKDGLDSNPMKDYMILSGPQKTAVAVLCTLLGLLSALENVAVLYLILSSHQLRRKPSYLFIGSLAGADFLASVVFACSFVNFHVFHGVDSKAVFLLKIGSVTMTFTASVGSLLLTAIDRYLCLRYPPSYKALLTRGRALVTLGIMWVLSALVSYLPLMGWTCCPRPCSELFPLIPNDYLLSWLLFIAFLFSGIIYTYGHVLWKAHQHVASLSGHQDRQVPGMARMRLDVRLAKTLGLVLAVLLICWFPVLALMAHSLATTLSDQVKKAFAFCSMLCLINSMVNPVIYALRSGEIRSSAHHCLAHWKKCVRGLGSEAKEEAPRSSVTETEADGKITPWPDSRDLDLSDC
Experiment [10] concerns Mus musculus. The experiment in a line: Inhibition of RBBP9 in C57B1/6J mouse brain membrane at 16 mg/kg, ip after 4 hrs by competitive activity-based protein profiling-MudPIT method. In kind it is functional, organism-based. Set-up: dose 16 mg/kg. In a few lines: as §3
The subject of experiment [11] is Mus musculus. The experiment in a line: Inhibition of CG167 in C57B1/6J mouse brain membrane at 16 mg/kg, ip after 4 hrs by competitive activity-based protein profiling-MudPIT method. Details: dose 16 mg/kg. In kind it is functional, organism-based. The procedure, abridged:
as §4

The subject of experiment [12] is Mus musculus. Put plainly: Inhibition of FAAH in C57B1/6J mouse brain membrane at 16 mg/kg, ip after 0.5-24 hrs by competitive activity-based protein profiling method. The following applies: route intraperitoneal. In kind it is functional. The procedure, abridged:
as §1

Experiment [13] has as its system Mus musculus. The experiment in a line: Change in mono-oleoylglycerol levels in intraperitoneally dosed C57B1/6J mouse brain by LC-MS. In kind it is functional, organism-based. In a few lines: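 Male C57Bl/6J mice given 4, 8, 16 or 40 mg kg^-1 i.p. in 4:1 PEG300:Tween80 at 4 μl g^-1, or vehicle, and killed after 4 h. Whole-brain lipids were quantified by LC-MS.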

Experiment [14] concerns Mus musculus. Put plainly: Inhibition of ACOT1 in C57B1/6J mouse brain membrane at 16 mg/kg, ip after 4 hrs by competitive activity-based protein profiling-MudPIT method. In kind it is functional, organism-based. Set-up: dose 16 mg/kg. In a few lines: as §4
Experiment [15] relates to Mus musculus. The experiment in a line: Inhibition of CES31 in C57B1/6J mouse brain membrane at 16 mg/kg, ip after 4 hrs by competitive activity-based protein profiling-MudPIT method. The experiment is classed as functional, organism-based. Set-up: dose 16 mg/kg. The procedure, abridged: as §4
For experiment [16], the system named is Mus musculus. Put plainly: Inhibition of NTE-like in C57B1/6J mouse brain membrane at 16 mg/kg, ip after 4 hrs by competitive activity-based protein profiling-MudPIT method. In kind it is functional, organism-based. Set-up: dose 16 mg/kg. In a few lines: as §3
The test system of experiment [17] is Mus musculus. The experiment in a line: Inhibition of AADACL1 in C57B1/6J mouse brain membrane at 16 mg/kg, ip after 4 hrs by competitive activity-based protein profiling-MudPIT method. The experiment is classed as functional, organism-based. Details: dose 16 mg/kg. The procedure, abridged: as §4
Experiment [18] relates to Mus musculus. The experiment in a line: Inhibition of ABHD11 in C57B1/6J mouse brain membrane at 16 mg/kg, ip after 4 hrs by competitive activity-based protein profiling-MudPIT method. In kind it is functional, organism-based. Details: dose 16 mg/kg. The procedure, abridged:
as §4

For experiment [19], the system named is Mus musculus. Put plainly: Inhibition of PNPLA8 in C57B1/6J mouse brain membrane at 16 mg/kg, ip after 4 hrs by competitive activity-based protein profiling-MudPIT method. The experiment is classed as functional, organism-based. Details: dose 16 mg/kg. In a few lines:
as §3

Experiment [20] has as its system Mus musculus. The experiment in a line: Effect on interstitial level of AEA in C57B1/6 mouse nucleus accumbens at 10 mg/kg, ip by following neuronal depolarization by microdialysis. The experiment is classed as functional, organism-based. Details: dose 10 mg/kg. In a few lines: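 In vivo microdialysis from nucleus accumbens of C57Bl/6 mice after 10 mg kg^-1 i.p. Drug was given 1 h before neuronal depolarization, and interstitial AEA and 2-AG were measured in the dialysate.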

Experiment [21] concerns the target Cannabinoid receptor 1 (Homo sapiens) (UniProt P21554). Put plainly: Displacement of [3H]rimonabant from CB1 in cerebellar membrane after 90 mins by liquid scintillation. The following applies: Cerebellum. The experiment is classed as cell membranes.

Cannabinoid receptor 1 (Homo sapiens), sequence (P21554 whole entry): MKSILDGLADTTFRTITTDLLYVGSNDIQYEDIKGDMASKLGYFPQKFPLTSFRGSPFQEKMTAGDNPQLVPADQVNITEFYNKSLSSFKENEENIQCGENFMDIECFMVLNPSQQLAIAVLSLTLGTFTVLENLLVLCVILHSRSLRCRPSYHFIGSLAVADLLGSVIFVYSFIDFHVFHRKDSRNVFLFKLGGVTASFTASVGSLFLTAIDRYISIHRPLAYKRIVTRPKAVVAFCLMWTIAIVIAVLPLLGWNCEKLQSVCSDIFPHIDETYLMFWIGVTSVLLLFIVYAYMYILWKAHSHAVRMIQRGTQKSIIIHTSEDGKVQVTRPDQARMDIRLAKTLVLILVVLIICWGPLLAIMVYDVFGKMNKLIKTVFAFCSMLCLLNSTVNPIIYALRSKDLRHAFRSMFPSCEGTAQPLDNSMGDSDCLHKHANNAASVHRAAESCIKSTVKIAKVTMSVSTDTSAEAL

In the case of `O=C(Oc1ccc([N+](=O)[O-])cc1)N1CCC(C(O)(c2ccc3c(c2)OCO3)c2ccc3c(c2)OCO3)CC1`, the inhibition result in experiment [1] and in experiment [4] was “Active” throughout. For the same molecule, the outcome in [2], in [5], in experiment [9], in [13], in experiment [20] and in experiment [21] was inactive. Besides, the inhibition entry in experiment [3], in [6], in [8], in [10], in experiment [11] and in experiment [14] was “inactive” in each case. The inhibition result in experiment [15], in [16], in experiment [17], in experiment [18] and in experiment [19] was “inactive” each time. Moreover, the outcome in [7] was Active. For the same molecule, in [12], 16 mg/kg produced 70% inhibition in vivo.
